Biofilm kill mix – clotrimazole potentiators killing C. albicans biofilm, primary screen, 4-compound mixtures; C. albicans biofilm persisters + clotrimazole, fluorescence viability; primary screen in compound mixtures of four per well; inhibition, % at 7.6 µM; 120,000 compounds, 0.02% hits;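 active means inhibition above 30.3% in the primary screen of four-compound pools, then above 30% when the compound was retested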;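 further: compounds exposed to preformed 24 h biofilms for 48 h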
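Test system: C. albicans biofilms. Buffer or medium: RPMI/MOPS medium, pH 7.0. Timing: 48 h compound exposure at 37 °C. Technique: Alamar Blue fluorescence. Evaluation: percent inhibition of biofilm viability.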
m-calpain inh – inhibitors of pig calpain II, primary screen, biochemical, fluorogenic peptide substrate, 1536-well; purified calpain II, 30 min; inhibition, % at 16 µM; 220,000 compounds, 0.37% hits;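 active means inhibition above about 50%, limit read from the data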
Bim-Mcl-1 – inhibitors of Bim peptide binding to Mcl-1, primary screen, biochemical, bead-based flow cytometry, multiplex; Induced myeloid leukemia cell differentiation protein Mcl-1 (Homo sapiens), Q07820; Bim peptide-Mcl-1 binding; inhibition, % at 10 µM; 190,000 compounds, 0.1% hits; in the data active means inhibition above about 40%
Target sequence (Q07820 whole entry, looked up): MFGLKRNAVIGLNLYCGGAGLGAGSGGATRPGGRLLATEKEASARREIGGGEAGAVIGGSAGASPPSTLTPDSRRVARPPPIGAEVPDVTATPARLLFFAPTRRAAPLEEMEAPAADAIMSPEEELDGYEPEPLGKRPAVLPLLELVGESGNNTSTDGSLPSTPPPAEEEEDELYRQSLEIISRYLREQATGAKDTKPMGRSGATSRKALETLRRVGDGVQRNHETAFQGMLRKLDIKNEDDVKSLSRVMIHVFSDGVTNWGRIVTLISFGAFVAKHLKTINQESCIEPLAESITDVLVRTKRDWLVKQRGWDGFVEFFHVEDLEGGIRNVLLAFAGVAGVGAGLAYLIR
Arbovirus anti – antivirals against arbovirus infection, primary screen, cell-based, full library, 10K replicate subset; arbovirus infection cell-based antiviral screen; inhibition, % at 10 µM; 200,000 compounds, 0.37% hits; in the data active means inhibition above about 30%
Mcl1-Bid inh – Mcl-1/Bid binding inhibitors, primary screen, biochemical, TR-FRET, 1536-well; inhibition, % at 21.7 µM; TR-FRET Mcl-1/Bid-Dy647 peptide binding; Induced myeloid leukemia cell differentiation protein Mcl-1 (Homo sapiens), Q07820; 220,000 compounds, 0.97% hits;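 active means compounds that cut the binding signal by more than half at the single screening dose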;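 further: His-tagged Mcl-1 with europium anti-His antibody binding Bid BH3 peptide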
Mcl1 Noxa PPI – Mcl-1/Noxa binding inhibitors, primary screen, biochemical, TR-FRET, 1536-well; Induced myeloid leukemia cell differentiation protein Mcl-1 (Homo sapiens), Q07820; TR-FRET Mcl-1/Noxa peptide binding, 2 h; inhibition, % at 21.7 µM; 220,000 compounds, 1.5% hits;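 active means compounds that cut the protein-peptide binding signal by more than 50% relative to plate controls in a single-dose test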;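 further: His-tagged Mcl-1 with rhodamine Noxa BH3 peptide and terbium anti-His antibody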
Each line names hits and unclear results; the compound was inactive in the other large screens. Hits are enriched below; roughly 2.8% of the tested compounds scored in any of these assays.

COc1ccc(NC(=O)Cc2cccs2)c(OC)c1	none (no result: Biofilm kill mix)
CCOC(=O)c1cccc(NC(=O)CCNS(=O)(=O)c2ccc3c(c2)CCN3C(=O)CC)c1	Mcl1-Bid inh 70 (no result: Biofilm kill mix)
O=C1C(Cl)=C(NCCCO)C(=O)c2ccccc21	none (no result: Biofilm kill mix)
COc1ccc(C(=O)C2=NN(C(C)=O)CC2c2ccco2)cc1 (stereo not drawn)	none
Cc1ccccc1N=C1NC(=O)CC(c2ccccc2)S1 (stereo not drawn)	none (no result: Biofilm kill mix)
Cc1nn(Cc2ccc(Cl)cc2Cl)c(C)c1NC(=O)c1nn(C)cc1Cl	m-calpain inh 60 (no result: Biofilm kill mix)
CCOC(=O)c1ccccc1NC(=O)CN1CCC(n2nnc3cc(C(F)(F)F)ccc32)CC1	none (no result: Bim-Mcl-1, Arbovirus anti)
CCN(CC)CCNC(=O)/C(=C/c1cn(C)c2ccccc12)NC(=O)c1ccc(OC)c(OC)c1	Mcl1-Bid inh 95 (no result: Bim-Mcl-1, Arbovirus anti)
Cc1sc(NC(=O)c2sc3nc4c(C)cccc4cc3c2N)c(C#N)c1C	Mcl1-Bid inh 97, Mcl1 Noxa PPI 96 (no result: Biofilm kill mix)
CC1CCCN(Cc2c(O)ccc3c(=O)c(-c4nc5ccccc5s4)c(N)oc23)C1 (stereo not drawn)	none (no result: Biofilm kill mix)
c1coc(-c2nnc3sc(Cc4cccs4)nn23)c1	none (no result: Biofilm kill mix)
CCOC(=O)CCNCc1ccc(OC)c(OC)c1	Mcl1 Noxa PPI 54 (no result: Bim-Mcl-1, Arbovirus anti)
CC(C)Cn1c(N)c(C(=O)COC(=O)c2ccccc2Cl)c(=O)n(C)c1=O	Mcl1 Noxa PPI 61
Nc1ccc2c(c1)-c1ccccc1S(=O)(=O)N2	Mcl1 Noxa PPI 52 (no result: Biofilm kill mix)
COc1cc(CN2CCN(C(=O)CC(C)C)CC2)cc(OC)c1OC	none (no result: Biofilm kill mix)
COc1ccccc1-c1ccc(/C=C2\C=CC(=O)O2)o1	none (no result: Bim-Mcl-1, Arbovirus anti)
COc1cc(/C=c2\s/c(=C\C(=O)C(C)(C)C)[nH]c2=O)cc(OC)c1OC	none
CCOC(=O)N1CCc2c(sc3c2c(=O)n(Cc2ccccc2)c(=O)n3CC(=O)NCCOC)C1	m-calpain inh 58
COc1ccc(-c2nc3cc([N+](=O)[O-])ccc3o2)cc1	none
CN(C)CCC1Sc2ccccc2Oc2ccccc21 (stereo not drawn)	Mcl1-Bid inh 58
COc1cc(/C=C2\SC(=O)N(CC(=O)Nc3cccc(C)c3)C2=O)cc([N+](=O)[O-])c1O	Mcl1 Noxa PPI 59
O=C(CN1C(=O)CSc2ccc(S(=O)(=O)N3CCOCC3)cc21)NCc1cccnc1	Mcl1 Noxa PPI 54
Cc1ccc(C(=O)N/C(=C\c2ccc(C(C)C)cc2)C(=O)NCCCN2CCOCC2)cc1	Mcl1 Noxa PPI 51
CC(=O)c1cc(CN2CCN(Cc3ccccc3)C(CCO)C2)cs1 (stereo not drawn)	none
CCOc1ccc2cc(/C=C/C(=O)c3ccco3)c(Cl)nc2c1	Mcl1-Bid inh 59 (no result: Biofilm kill mix)
CCN(CC)CCNC(=O)/C(=C/c1cn(CC)c2ccccc12)NC(=O)c1cc(OC)c(OC)c(OC)c1	none
CCOC(=O)C1CCN(c2nc(N)c3c(N)nc(SCC(=O)O)cc3c2C#N)CC1	Mcl1 Noxa PPI 77 (no result: Bim-Mcl-1, Arbovirus anti)
COc1ccc(C2C(C(=O)NCc3ccccn3)CCC(=O)N2c2cc(OC)c(OC)c(OC)c2)cc1 (stereo not drawn)	none
Cc1cccc(C(=O)N/C(=C\c2ccc(C)o2)C(=O)O)c1	none (no result: Bim-Mcl-1, Arbovirus anti)
CCN(CCO)c1nc(SC)nc2c1sc1nc(-c3ccco3)c3c(c12)CCC3	Mcl1-Bid inh 52, Mcl1 Noxa PPI 99 (no result: Biofilm kill mix)
O=C(NN=C1C2CC3CC1CC(Cl)(C3)C2)c1ccccn1	Mcl1 Noxa PPI 67
O=C(c1ccc2c(c1)OCO2)N1CCCc2ccccc21	none (no result: Biofilm kill mix)
N/N=C/C(=N\Nc1ccc(Cl)cc1)C(=O)c1ccncc1	none (no result: Bim-Mcl-1, Arbovirus anti)
Cc1ccc(S(=O)(=O)N2CCN(Cc3ccccc3C(F)(F)F)CC2)cc1	none (no result: Biofilm kill mix)
CCOc1ccc(-n2c(=S)sc3c(=O)[nH]c(SCC(=O)C(C)(C)C)nc32)cc1	Arbovirus anti 32.9
CCN(CC)S(=O)(=O)c1ccc(C(=O)NNc2nc(-c3ccccc3)c3cc(Br)ccc3n2)cc1	none
CC(=O)N(C1=C(Cl)C(=O)c2ccccc2C1=O)C1CCCCC1	Mcl1 Noxa PPI 90.7 (no result: Bim-Mcl-1, Arbovirus anti)
COc1ccc(N(C)S(=O)(=O)c2cccc(C(=O)NCC3CCCCC3)c2)cc1	m-calpain inh 55
O=C(COC(=O)c1cc(Cl)ccc1[N+](=O)[O-])NCc1ccc(Cl)cc1Cl	m-calpain inh 57
Cc1cc(C)n2c(SC/C(O)=C(\C#N)c3nc4ccccc4[nH]3)nnc2n1	Mcl1 Noxa PPI 86 (no result: Biofilm kill mix)
CC1=C(C#N)C(=O)NC(=O)/C1=C\c1ccc(-c2cc(C)c(C)cc2[N+](=O)[O-])o1	Arbovirus anti 34, Mcl1-Bid inh 92, Mcl1 Noxa PPI 100
Cc1ccc(C)c2nc3sc(C(=O)N4CCOCC4)c(N)c3cc12	Mcl1 Noxa PPI 60
CCCC(=O)Nc1ccc2c(c1)nc(CCN1CCCCC1)n2C	none (no result: Bim-Mcl-1, Arbovirus anti)
CCCCCCCCOC(=O)C1=C(C)Nc2nnnn2C1c1cccs1 (stereo not drawn)	m-calpain inh 50.2 (no result: Biofilm kill mix)
O=C(CNC(=O)c1ccco1)NCC(=O)OCc1ccccc1Br	Bim-Mcl-1 43 (no result: Biofilm kill mix)
COc1cc(C=O)ccc1OS(=O)(=O)c1ccc(NC(C)=O)cc1	Mcl1-Bid inh 53.2
CCOC(=O)c1c(NC(=S)Nc2ccc(Cl)cc2)sc(C)c1C	none (no result: Biofilm kill mix)
COc1ccc(C(=O)/C=C(\N)C(F)(F)F)c(O)c1	Mcl1 Noxa PPI 69 (no result: Biofilm kill mix)
COc1cc(CN2CCN(C(=O)CC(C)C)CC2)cc(OC)c1O	Mcl1-Bid inh 51 (no result: Biofilm kill mix)
Cc1ccc(-n2c(SCC(=O)NCCN3C(=O)CSC3=O)nnc2-c2ccccc2)cc1C	Mcl1-Bid inh 52
CCOc1ccc(NC(=O)CSc2nnc(CCNC(=O)c3ccc(OC)cc3)n2C)cc1	none (no result: Biofilm kill mix)
COC(=O)c1ccccc1NC(=O)c1cc(-c2ccc(O)cc2)on1	Arbovirus anti 48, Mcl1 Noxa PPI 68 (no result: Biofilm kill mix)
NC(=O)c1ccc(NC(=O)CSc2nnc(-c3ccccn3)n2N)cc1	none
Cc1ccnc(NS(=O)(=O)c2cnc(Cl)c(Br)c2)c1	none
O=C(O)c1ccc(-c2cccc([N+](=O)[O-])c2)o1	none (no result: Bim-Mcl-1, Arbovirus anti)
O=C(c1ccc(COc2ccc(Cl)cc2)cc1)N1CCCCC1	m-calpain inh 58
COc1cccc(-c2nc(NC(C)C)c3ccccc3n2)c1O	none (no result: Biofilm kill mix)
O=C(CCCN1C(=O)/C(=C/c2ccccc2Cl)SC1=S)NNC(=O)c1ccc(Cl)cc1Cl	m-calpain inh 52 (no result: Bim-Mcl-1, Arbovirus anti)
O=C(c1ccc(-c2nnc(-c3ccccc3)o2)cc1)N1CCCCCC1	m-calpain inh 60 (no result: Biofilm kill mix)
COc1ccc(Nc2ccnc3ccccc23)cc1	none (no result: Biofilm kill mix)
O=C(Nc1cccc(S(=O)(=O)NCc2ccco2)c1)c1cc(-c2ccccc2)nc2ccccc12	none
O=C1CSC(=S)N1/N=C/C=C/c1ccccc1	none
Cc1ccc(C)c(OCC(=O)Nc2ccc3c(c2)OCO3)c1C	Mcl1-Bid inh 85 (no result: Biofilm kill mix)
CCOc1ccccc1CN1CCN(CC2=Cc3cc(OC)ccc3OC2)CC1CCO (stereo not drawn)	none (no result: Bim-Mcl-1, Arbovirus anti)
CCOC(=O)/C(C#N)=C/c1cc2ccccc2nc1N1CCOCC1	none

Bioassay records deposited in PubChem by several laboratories.
